Reference: ChEMBL document CHEMBL4145598, “Discovery and Development of 8-Substituted Cycloberberine Derivatives as Novel Antibacterial Agents against MRSA” (ACS Med Chem Lett, 2018)

How the values were obtained:
[1] = system: Staphylococcus aureus; experiment: Antimicrobial activity against methicillin-sensitive Staphylococcus aureus isolate 13-20 after 18 hrs by agar dilution assay; format: functional; conditions: isolate 13-20, 18 h
[2] = system: Staphylococcus aureus; experiment: Antimicrobial activity against methicillin-resistant Staphylococcus aureus ATCC-BAA-1708 after 18 hrs by agar dilution assay; format: functional; conditions: ATCC-BAA-1708, 18 h
Outline: (§1)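 Drug-resistant S. aureus (MRSA/VISA) panel. It includes ATCC reference strains and clinical isolates from patients in Chinese hospitals. MIC was determined by standard methods and reported in μg/mL, with levofloxacin as the reference drug.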

[3] = system: Staphylococcus aureus; experiment: Antimicrobial activity against methicillin-sensitive Staphylococcus aureus isolate 13-19 after 18 hrs by agar dilution assay; format: functional; conditions: isolate 13-19, 18 h
[4] = system: Staphylococcus aureus; experiment: Antimicrobial activity against methicillin-sensitive Staphylococcus aureus ATCC 29213 after 18 hrs by agar dilution assay; format: functional; conditions: ATCC 29213, 18 h
[5] = system: Staphylococcus aureus; experiment: Antimicrobial activity against vancomycin-intermediate Staphylococcus aureus ATCC 700698 after 18 hrs by agar dilution assay; format: functional; conditions: ATCC 700698, 18 h
Outline: (§2)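 MICs in μg/mL against drug-resistant S. aureus (MRSA/VISA) by standard methods, with levofloxacin as the reference drug. ATCC strains were used.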

[6] = system: Staphylococcus aureus; experiment: Antimicrobial activity against methicillin-sensitive Staphylococcus aureus isolate 15 after 18 hrs by agar dilution assay; format: functional; conditions: isolate 15, 18 h
[7] = system: Staphylococcus aureus; experiment: Antimicrobial activity against methicillin-resistant Staphylococcus aureus isolate 12-13 after 18 hrs by agar dilution assay; format: functional; conditions: isolate 12-13, 18 h; outline: as §1
[8] = system: Staphylococcus aureus; experiment: Antimicrobial activity against methicillin-sensitive Staphylococcus aureus isolate 13-21 after 18 hrs by agar dilution assay; format: functional; conditions: isolate 13-21, 18 h
[9] = system: Staphylococcus aureus; experiment: Antimicrobial activity against methicillin-resistant Staphylococcus aureus ATCC 33591 after 18 hrs by agar dilution assay; format: functional; conditions: ATCC 33591, 18 h; outline: as §1
[10] = system: Staphylococcus epidermidis; experiment: Antimicrobial activity against methicillin-sensitive Staphylococcus epidermidis isolate 13-1 after 18 hrs by agar dilution assay; format: functional; conditions: isolate 13-1, 18 h
[11] = system: Staphylococcus aureus; experiment: Antimicrobial activity against methicillin-resistant Staphylococcus aureus isolate 12-8 after 18 hrs by agar dilution assay; format: functional; conditions: isolate 12-8, 18 h; outline: as §1
[12] = system: Staphylococcus aureus; experiment: Antimicrobial activity against vancomycin-intermediate Staphylococcus aureus ATCC 700699 after 18 hrs by agar dilution assay; format: functional; conditions: ATCC 700699, 18 h; outline: as §2
[13] = system: Staphylococcus epidermidis; experiment: Antimicrobial activity against methicillin-sensitive Staphylococcus epidermidis ATCC 12228 after 18 hrs by agar dilution assay; format: functional; conditions: ATCC 12228, 18 h
[14] = system: Staphylococcus saprophyticus; experiment: Antimicrobial activity against Staphylococcus saprophyticus ATCC 15305 after 18 hrs by agar dilution assay; format: functional; conditions: ATCC 15305, 18 h
[15] = system: Staphylococcus hominis; experiment: Antimicrobial activity against Staphylococcus hominis ATCC 35982 after 18 hrs by agar dilution assay; format: functional; conditions: ATCC 35982, 18 h
[16] = system: Staphylococcus aureus; experiment: Antimicrobial activity against methicillin-sensitive Staphylococcus aureus isolate 13-17 after 18 hrs by agar dilution assay; format: functional; conditions: isolate 13-17, 18 h
[17] = system: Staphylococcus aureus; experiment: Antimicrobial activity against methicillin-resistant Staphylococcus aureus isolate 12-16 after 18 hrs by agar dilution assay; format: functional; conditions: isolate 12-16, 18 h; outline: as §1
[18] = system: Staphylococcus aureus; experiment: Antimicrobial activity against methicillin-resistant Staphylococcus aureus isolate 13-23 after 18 hrs by agar dilution assay; format: functional; conditions: isolate 13-23, 18 h; outline: as §1
[19] = system: Staphylococcus aureus; experiment: Antimicrobial activity against methicillin-resistant Staphylococcus aureus isolate 12-3 after 18 hrs by agar dilution assay; format: functional; conditions: isolate 12-3, 18 h; outline: as §1
[20] = system: Staphylococcus aureus; experiment: Antimicrobial activity against methicillin-resistant Staphylococcus aureus isolate 13-18 after 18 hrs by agar dilution assay; format: functional; conditions: isolate 13-18, 18 h; outline: as §1
[21] = Stability in Sprague-Dawley rat blood assessed as parent compound remaining at […] after 420 mins by LC-MS/MS analysis; format: ADME, tissue-based; conditions: read-out: Stability
[22] = Cytotoxicity against human A549 cells assessed as decrease in cell viability after 24 hrs by MTT assay; format: cell-based
Outline: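 A549 cells were treated with compound at a series of concentrations for 24 h, and viability was read by MTT assay. Controls received 0.4% (v/v) DMSO. CC50 is given in μg/mL.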

SMILES	MIC [1]	MIC [2]	MIC [3]	MIC [4]	MIC [5]	MIC [6]	MIC [7]	MIC [8]	MIC [9]	MIC [10]	MIC [11]	MIC [12]	MIC [13]	MIC [14]	MIC [15]	MIC [16]	MIC [17]	MIC [18]	MIC [19]	MIC [20]	other results
COc1ccc2c(c[n+]3c4c2ccc2c5c(cc(c24)CC3)OCO5)c1NC(=O)c1ccccn1.[Cl-]	> 64 µg/mL	> 64 µg/mL	> 64 µg/mL	> 64 µg/mL	> 64 µg/mL	> 64 µg/mL	> 64 µg/mL	> 64 µg/mL	> 64 µg/mL	> 64 µg/mL	> 64 µg/mL	> 64 µg/mL	> 64 µg/mL	> 64 µg/mL	> 64 µg/mL	> 64 µg/mL	> 64 µg/mL	> 64 µg/mL	> 64 µg/mL	> 64 µg/mL	–
COc1ccc2c(c[n+]3c4c2ccc2c5c(cc(c24)CC3)OCO5)c1NCc1ccccc1.[Cl-]	64 µg/mL	64 µg/mL	64 µg/mL	64 µg/mL	32 µg/mL	64 µg/mL	64 µg/mL	64 µg/mL	64 µg/mL	64 µg/mL	64 µg/mL	> 64 µg/mL	8 µg/mL	8 µg/mL	8 µg/mL	64 µg/mL	64 µg/mL	64 µg/mL	64 µg/mL	64 µg/mL	–
COc1ccc2c(c[n+]3c4c2ccc2c5c(cc(c24)CC3)OCO5)c1NC(=O)C12CC3CC(CC(C3)C1)C2.[Cl-]	> 64 µg/mL	> 64 µg/mL	> 64 µg/mL	> 64 µg/mL	> 64 µg/mL	> 64 µg/mL	> 64 µg/mL	> 64 µg/mL	> 64 µg/mL	> 64 µg/mL	> 64 µg/mL	> 64 µg/mL	> 64 µg/mL	> 64 µg/mL	> 64 µg/mL	> 64 µg/mL	> 64 µg/mL	> 64 µg/mL	> 64 µg/mL	> 64 µg/mL	–
COc1ccc2c(c[n+]3c4c2ccc2c5c(cc(c24)CC3)OCO5)c1OCC(=O)C12CC3CC(CC(C3)C1)C2.[Br-]	4 µg/mL	4 µg/mL	4 µg/mL	4 µg/mL	8 µg/mL	2 µg/mL	4 µg/mL	2 µg/mL	2 µg/mL	2 µg/mL	4 µg/mL	8 µg/mL	2 µg/mL	2 µg/mL	2 µg/mL	2 µg/mL	2 µg/mL	2 µg/mL	4 µg/mL	4 µg/mL	remaining at 7 h [21]: 58%; CC50 at 24 h [22]: 2 µg/mL
CCC(=O)COc1c(OC)ccc2c1c[n+]1c3c2ccc2c4c(cc(c23)CC1)OCO4.[Br-]	> 64 µg/mL	> 64 µg/mL	> 64 µg/mL	> 64 µg/mL	> 64 µg/mL	> 64 µg/mL	> 64 µg/mL	> 64 µg/mL	> 64 µg/mL	> 64 µg/mL	> 64 µg/mL	> 64 µg/mL	> 64 µg/mL	> 64 µg/mL	> 64 µg/mL	> 64 µg/mL	> 64 µg/mL	> 64 µg/mL	> 64 µg/mL	> 64 µg/mL	–
COc1ccc2c(c[n+]3c4c2ccc2c5c(cc(c24)CC3)OCO5)c1OCC(=O)c1ccc(F)cc1.[Br-]	16 µg/mL	64 µg/mL	8 µg/mL	64 µg/mL	> 64 µg/mL	8 µg/mL	8 µg/mL	8 µg/mL	8 µg/mL	8 µg/mL	8 µg/mL	> 64 µg/mL	8 µg/mL	32 µg/mL	32 µg/mL	16 µg/mL	16 µg/mL	8 µg/mL	8 µg/mL	16 µg/mL	–
